Calls of active or inactive are those of the source. The rule behind the calls is not given here.
Key:
[1] = Antiinflammatory activity in DBA/1 mouse splenocytes assessed as IFNgamma production at 100 nM after 2 hrs by ELISA (reference value: 731 +/- 15 pg/ml); type: functional, Splenocyte
[2] = Upregulation of LAIR-1 expression in DBA/1 mouse splenocytes at 10^-7 M after overnight incubation by flow cytometric analysis (reference value: 973 +/- 95); type: functional, cell-based; details: Splenocyte
In short: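 Splenocytes isolated from DBA/1 mice were cultured overnight with secosteroid at 10−7 M or vehicle control. Cells were stained with fluorochrome-labelled anti-CD4 and anti-LAIR-1 antibodies and analysed by multiparameter flow cytometry, gating on CD4 cells. At least 10 000 cells were counted per sample. Read-out is LAIR-1 mean fluorescence, given as the mean of two separate analyses ± SD.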

Vitamin D3 receptor [3] = molecular target: T1, Vitamin D3 receptor (Homo sapiens, UniProt P11473); assay: Transactivation of VDR in human HaCaT cells after 24 hrs by luciferase reporter gene assay; type: cell-based
T1 sequence (P11473 whole entry): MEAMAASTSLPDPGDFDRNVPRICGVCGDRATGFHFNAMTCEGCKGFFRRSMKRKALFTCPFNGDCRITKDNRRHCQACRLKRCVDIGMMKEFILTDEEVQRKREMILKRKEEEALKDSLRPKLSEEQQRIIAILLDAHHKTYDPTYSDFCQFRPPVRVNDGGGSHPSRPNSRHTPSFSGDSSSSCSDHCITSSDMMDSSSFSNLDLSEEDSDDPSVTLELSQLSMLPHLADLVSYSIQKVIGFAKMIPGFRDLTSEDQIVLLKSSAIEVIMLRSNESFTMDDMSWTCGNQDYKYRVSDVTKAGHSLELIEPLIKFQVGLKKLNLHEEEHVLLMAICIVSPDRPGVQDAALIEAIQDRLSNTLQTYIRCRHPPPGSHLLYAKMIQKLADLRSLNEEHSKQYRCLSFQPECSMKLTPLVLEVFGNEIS

Vitamin D3 receptor [4] = molecular target: T1, Vitamin D3 receptor; assay: Transactivation of VDR in human Caco2 cells after 24 hrs by luciferase reporter gene assay; type: cell-based, Caco-2
[5] = molecular target: T2, 25-hydroxyvitamin D-1 alpha hydroxylase, mitochondrial (Mus musculus) (UniProt O35084); assay: Substrate activity at mouse CYP27B1 assessed as 1alpha-hydroxylation by measuring ratio of Kcat to Km after 2 mins by reverse-phase HPLC analysis
T2 sequence (whole entry): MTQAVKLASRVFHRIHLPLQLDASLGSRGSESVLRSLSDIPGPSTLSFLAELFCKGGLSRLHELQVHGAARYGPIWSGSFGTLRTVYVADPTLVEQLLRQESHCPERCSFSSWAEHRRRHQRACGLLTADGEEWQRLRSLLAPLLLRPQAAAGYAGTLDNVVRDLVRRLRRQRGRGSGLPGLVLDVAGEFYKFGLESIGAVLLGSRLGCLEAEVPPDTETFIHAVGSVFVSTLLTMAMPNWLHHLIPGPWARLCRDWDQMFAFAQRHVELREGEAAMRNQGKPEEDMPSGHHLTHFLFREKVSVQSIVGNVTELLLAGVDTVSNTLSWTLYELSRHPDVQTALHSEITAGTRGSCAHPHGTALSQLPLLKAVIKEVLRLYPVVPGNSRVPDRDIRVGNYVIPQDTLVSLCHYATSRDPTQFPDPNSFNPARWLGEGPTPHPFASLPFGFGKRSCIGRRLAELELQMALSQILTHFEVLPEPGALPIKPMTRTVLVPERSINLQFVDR
In short: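 Substrates incorporated into dioleoylphosphatidylcholine/cardiolipin vesicles over a range of concentrations and incubated 2 min. Products extracted with dichloromethane and quantified by reverse-phase C18 HPLC. Km and kcat from a Michaelis–Menten fit (±SE of fit); kcat/Km expressed per mmol/mol phospholipid.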

[6] = molecular target: T3, Vitamin D3 receptor (Homo sapiens) (UniProt P11473); assay: Transactivation of VDR in human HaCaT cells up to 1000 nM after 24 hrs by luciferase reporter gene assay; type: cell-based
T3 sequence (whole entry): T1 sequence (P11473 whole entry)
In short: (§1)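 Cells were lentivirally transduced with a VDRE-luciferase reporter and selected 1 week with puromycin (1 µg/mL). Seeded at 1000 cells/well in FBS-free medium for 24 h, then treated 24 h with secosteroids in DMSO (0.1% final; 0.1% DMSO as vehicle control). Luciferase read by ONE-Glo. Triplicate per concentration; EC50 reported.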

[7] = molecular target: T3, Vitamin D3 receptor (Homo sapiens); assay: Transactivation of VDR in human Caco2 cells up to 1000 nM after 24 hrs by luciferase reporter gene assay; type: cell-based; details: Caco-2; in short: as §1

Compound | Activity [1] [pg/mL] | Flu intensity [2] | EC50 (Vitamin D3 receptor [3]) [nM] | EC50 (Vitamin D3 receptor [4]) [nM] | Ratio [5] [min⁻¹] | Activity [6] | Activity [7]
C=C1/C(=C\C=C2/CCC[C@]3(C)[C@@H]([C@H](C)OCCC(C)(C)O)CC[C@@H]23)C[C@@H](O)C[C@@H]1O [MAXACALCITOL] | 356 | 1510 | 37.9 | 40.8 |  |  | 
C=C1CC[C@H](O)C/C1=C/C=C1\CCC[C@@]2(C)[C@H]1CC[C@@H]2[C@@](C)(O)CC[C@H](O)C(C)C | 923 | 1540 |  |  | 0.71 | inactive | inactive
C=C1CC[C@H](O)C/C1=C/C=C1\CCC[C@@]2(C)[C@H]1CC[C@@H]2[C@@](C)(O)CC[C@@H](O)C(C)C | 465 | 1910 |  |  | 3.9 | inactive | inactive
C=C1/C(=C\C=C2/CCC[C@]3(C)[C@@H]([C@H](C)CCCC(C)(C)O)CC[C@@H]23)C[C@@H](O)C[C@@H]1O |  | 1640 |  |  |  |  | 
C=C1/C(=C\C=C2/CCC[C@@]3(C)[C@H]2CC[C@@H]3[C@@](C)(O)CC[C@H](O)C(C)C)C[C@@H](O)C[C@@H]1O | 589 | 1820 | 271 | 208 |  |  | 
C=C1/C(=C\C=C2/CCC[C@@]3(C)[C@H]2CC[C@@H]3[C@@](C)(O)CC[C@@H](O)C(C)C)C[C@@H](O)C[C@@H]1O | 291 | 2100 | 64.9 | 66.9 |  |  | 

From ChEMBL document CHEMBL3621103, “Chemical Synthesis and Biological Activities of 20S,24S/R-Dihydroxyvitamin D3 Epimers and Their 1α-Hydroxyl Derivatives” (J Med Chem, 2015)
